# Values joined by “and” are separate entries in the source; they are usually repeats but may differ in a detail not shown here. Equal values may be shown once. Read-outs that look alike come from different tables or passages of the source.
# Assays:
# CYP3A4 [1] = biological target: CYP3A4 (Homo sapiens, UniProt P08684); assay type: in vitro ADME; conditions: rCYP3A4, NADPH, up to 60 min
# CYP3A5 = CYP3A5 (Homo sapiens, UniProt P20815); assay: Metabolism of BI 425809 by recombinant CYP isoforms; assay type: in vitro ADME
# human liver microsomes = assay: Turnover of BI 425809 in human liver microsomes; assay type: in vitro ADME; conditions: BI 425809 0.2, 2, 10 μM; up to 60 min
# CYP3A = assay: BI 425809 metabolism by human hepatocytes; assay type: in vitro ADME; conditions: erythromycin 30 µM, all BI 425809 concentrations evaluated
# [2] = Phase I DDI study with itraconazole: plasma pharmacokinetics of BI 425809; assay type: in vivo, human (healthy male volunteers); conditions: for AUC(0-inf): AUC0-∞
# [3] = Phase I DDI study with rifampicin: plasma pharmacokinetics of BI 425809; assay type: in vivo, human (healthy male volunteers); conditions: for AUC(0-inf): AUC0-∞
# [4] = Phase I DDI study with itraconazole: safety and tolerability; assay type: in vivo, human (healthy male volunteers); conditions: for Treatment-related AEs / Participants with any AE / Gastrointestinal disorders / General disorders and administration site conditions / Infections and infestations / Musculoskeletal and connective tissue disorders / Nervous system disorders / Vascular disorders: DDI + itraconazole study; for Participants with any AE: 16 participants per treatment; for Gastrointestinal disorders / General disorders and administration site conditions / Infections and infestations / Musculoskeletal and connective tissue disorders / Nervous system disorders / Vascular disorders: system organ class
# In short: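 Healthy males aged 18–50, BMI 18.5–29.9, received a single oral 25 mg test compound dose alone in period 1. In period 2 the same dose was given on day 4 of oral itraconazole, 200 mg QD on days 2–10. Washout was ≥16 days. Dosing followed a standardised breakfast, with 240 ml water. Safety was scored as frequency n (%) of AEs by system organ class, including physical exam findings, alongside labs, vital signs and 12-lead ECG.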
# [5] = Phase I DDI study with rifampicin: safety and tolerability; assay type: in vivo, human (healthy male volunteers); conditions: for Participants with any AE: 16 participants per treatment
# [6] = Analyte stability in human plasma samples containing tripotassium EDTA; assay type: physicochemical; conditions: human plasma with tripotassium EDTA, -20 °C
# [7] = doses up to 75 mg in healthy volunteers; cited from earlier work
# [8] = test system: cerebrospinal fluid glycine levels; conditions: multiple oral administrations, doses as low as 10 mg, dose-dependent; cited from earlier work
# CYP3A4 [9] = conditions: human liver microsomes; CYP3A4 inhibitor ketoconazole
# [10] = BI 425809 + itraconazole relative to BI 425809 alone
# [11] = male, human, plasma, oral, 25 mg
# [12] = male, human, plasma, oral, 25 mg, gMean, BI 425809 25 mg alone, N = 16
# [13] = BI 425809 + rifampicin relative to BI 425809 alone
# [14] = DDI + rifampicin study, system organ class
# Chain of CYP3A5 (P20815 whole entry, canonical isoform): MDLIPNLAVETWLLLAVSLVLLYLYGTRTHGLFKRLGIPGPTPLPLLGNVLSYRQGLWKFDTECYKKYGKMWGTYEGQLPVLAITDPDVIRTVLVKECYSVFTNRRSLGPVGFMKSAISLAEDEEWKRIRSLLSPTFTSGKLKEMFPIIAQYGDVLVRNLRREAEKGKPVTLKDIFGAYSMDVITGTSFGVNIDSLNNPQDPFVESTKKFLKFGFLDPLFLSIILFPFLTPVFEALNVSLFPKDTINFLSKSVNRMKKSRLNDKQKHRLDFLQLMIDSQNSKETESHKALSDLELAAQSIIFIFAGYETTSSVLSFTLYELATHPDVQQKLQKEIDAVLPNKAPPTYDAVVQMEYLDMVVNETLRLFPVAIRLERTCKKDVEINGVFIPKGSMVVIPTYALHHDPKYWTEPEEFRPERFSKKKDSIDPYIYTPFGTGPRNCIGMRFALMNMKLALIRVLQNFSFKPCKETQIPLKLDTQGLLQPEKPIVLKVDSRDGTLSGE
# Chain of CYP3A4 (Homo sapiens, UniProt P08684) (P08684 whole entry, canonical isoform): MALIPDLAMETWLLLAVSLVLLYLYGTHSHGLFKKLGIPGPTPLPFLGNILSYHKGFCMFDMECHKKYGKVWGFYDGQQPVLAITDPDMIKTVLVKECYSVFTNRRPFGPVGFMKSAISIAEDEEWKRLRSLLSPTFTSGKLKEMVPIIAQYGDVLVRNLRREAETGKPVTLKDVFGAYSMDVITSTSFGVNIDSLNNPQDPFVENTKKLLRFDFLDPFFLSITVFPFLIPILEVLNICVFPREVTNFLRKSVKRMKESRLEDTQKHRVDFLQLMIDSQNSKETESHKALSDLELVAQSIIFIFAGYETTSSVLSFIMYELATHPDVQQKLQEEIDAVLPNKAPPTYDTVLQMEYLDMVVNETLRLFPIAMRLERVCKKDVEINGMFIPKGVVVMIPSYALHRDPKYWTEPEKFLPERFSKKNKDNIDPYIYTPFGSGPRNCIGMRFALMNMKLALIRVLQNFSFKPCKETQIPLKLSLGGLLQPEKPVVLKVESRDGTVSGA
compound,measurement,setting,value
C[C@@H](Oc1ccc(S(C)(=O)=O)cc1C(=O)N1C[C@@H]2C[C@]2(c2cc(C(F)(F)F)on2)C1)C(F)(F)F [BI 425809],depletion of BI 425809,CYP3A4 [1],> 15%
same,"% In vitro CYP contribution, Depletion","CYP3A5; CYP3A5, depletion of BI 425809",~4%
same,depletion of BI 425809,"CYP3A5; rCYP3A5, NADPH, up to 60 min",> 15%
same,turnover of BI 425809 in human liver microsomes,human liver microsomes,No detectable turnover
same,inhibition of depletion of BI 425809 by erythromycin,CYP3A,92.1–100% and > 90%
same,"CL/F, gMean","[2]; BI 425809 25 mg + itraconazole, N = 15",12.4 mL/min
same,"CL/F, gMean","[2]; BI 425809 25 mg alone, N = 16",73.3 mL/min
same,"t1/2, gMean","[2]; BI 425809 25 mg alone, N = 16",45.5 h
same,"AUC0-167, adjusted gMean ratio T/R (90% CI)",[2]; [10],265.3% and 265.3 (240.9‒292.2) %
same,"AUC0-∞, adjusted gMean ratio T/R (90% CI)",[2]; [10],597.0% and 597.0 (514.2‒693.0) %
same,"Cmax, adjusted gMean ratio T/R (90% CI)",[2]; [10],116.1% and 116.1 (108.0‒124.7) %
same,extrapolated area of AUC0-∞,[2]; BI 425809 under itraconazole treatment,56%
same,AUC(0-t),[2]; [11],10.2 µM·h
same,Cmax,[2]; [11],316 nM
same,AUC(0-inf),"[2]; male, human, plasma, oral, 25 mg, adjusted gMean, BI 425809 alone (R), inferential analysis",11.1 µM·h
same,AUC(0-inf),[2]; [12],11.1 µM·h
same,AUC(0-inf),"[2]; male, human, plasma, oral, adjusted gMean, BI 425809 + itraconazole (T), inferential analysis",66.2 µM·h
same,AUC(0-inf),"[2]; male, human, plasma, oral, gMean, BI 425809 25 mg + itraconazole, N = 15",65.3 µM·h
same,AUC(0-t),"[2]; male, human, plasma, po, 25 mg",10.2 µM·h
same,Cmax,"[2]; read-out: Cmax, adjusted gMean, BI 425809 + itraconazole (T), inferential analysis",367 nM
same,increase in Cmax,[2]; with itraconazole versus alone,~16%
same,"CL/F, gMean","[3]; BI 425809 25 mg alone, N = 16",94.6 mL/min
same,"AUC0-168, adjusted gMean ratio T/R (90% CI)",[3]; [13],10.3% and 10.3 (9.3‒11.3) %
same,"AUC0-∞, adjusted gMean ratio T/R (90% CI)",[3]; [13],9.8 (8.8–11.0) %
same,"Cmax, adjusted gMean ratio T/R (90% CI)",[3]; [13],37.4% and 37.4 (33.0‒43.5) %
same,"AUC0-∞, adjusted gMean","[3]; BI 425809 alone (R), inferential analysis",8.596 µM·h
same,AUC0-168 ratio,[3]; BI 425809 co-administered with rifampicin relative to BI 425809 alone,0.10
same,AUC(0-t),[3]; [11],8.22 µM·h
same,half-life,[3]; [11],33.4 h
same,AUC(0-inf),[3]; [12],8.6 µM·h
same,AUC(0-inf),"[3]; male, human, plasma, oral, adjusted gMean, BI 425809 + rifampicin (T), inferential analysis",0.846 µM·h
same,AUC(0-inf),"[3]; male, human, plasma, oral, gMean, BI 425809 25 mg + rifampicin, N = 15",0.837 µM·h
same,AUC(0-t),"[3]; male, human, plasma, po, 25 mg",8.22 µM·h
same,Cmax,"[3]; read-out: Cmax, adjusted gMean, BI 425809 alone (R), inferential analysis",218 nM
same,Cmax,"[3]; read-out: Cmax, gMean, BI 425809 25 mg alone, N = 16",218 nM
same,Treatment-related AEs,[4],0 (0) n (%)
same,Participants with any AE,[4],6 (37.5) n (%)
same,Gastrointestinal disorders,[4],0 n (%)
same,General disorders and administration site conditions,[4],1 (6.3) n (%)
same,Infections and infestations,[4],3 (18.8) n (%)
same,Musculoskeletal and connective tissue disorders,[4],1 (6.3) n (%)
same,Nervous system disorders,[4],1 (6.3) n (%)
same,Vascular disorders,[4],1 (6.3) n (%)
same,participants who reported ≥ 1 AE,[4]; DDI with itraconazole,37.5%
same,tolerability,"[4]; both DDI studies (itraconazole and rifampicin), 25 mg single oral dose",well tolerated
same,Participants with Severe AE,[5]; DDI + rifampicin study,0 (0) n (%)
same,Treatment-related AEs,[5]; DDI + rifampicin study,0 (0) n (%)
same,Participants with any AE,[5]; DDI + rifampicin study,2 (12.5) n (%)
same,Gastrointestinal disorders,[5]; [14],0 n (%)
same,General disorders and administration site conditions,[5]; [14],0 n (%)
same,Nervous system disorders,[5]; [14],1 (6.3) n (%)
same,Renal and urinary disorders,[5]; [14],0 n (%)
same,"Respiratory, thoracic and mediastinal disorders",[5]; [14],1 (6.3) n (%)
same,Skin and subcutaneous tissue disorders,[5]; [14],0 n (%)
same,participants who reported ≥ 1 AE,[5]; DDI with rifampicin,12.5%
same,period of demonstrated analyte stability,[6],381 days
same,tolerability,[7],generally well tolerated
same,mean increase in cerebrospinal fluid glycine levels,[8],50%
"CCC(C)n1ncn(-c2ccc(N3CCN(c4ccc(OCC5COC(Cn6cncn6)(c6ccc(Cl)cc6Cl)O5)cc4)CC3)cc2)c1=O (stereo not shown) [Itraconazole, itraconazole, reference compound]",Treatment-related AEs,[4],1 (6.3) n (%)
same,Participants with any AE,[4],4 (25.0) n (%)
same,Gastrointestinal disorders,[4],1 (6.3) n (%)
same,General disorders and administration site conditions,[4],0 n (%)
same,Infections and infestations,[4],2 (12.5) n (%)
same,Musculoskeletal and connective tissue disorders,[4],1 (6.3) n (%)
same,Nervous system disorders,[4],0 n (%)
same,Vascular disorders,[4],0 n (%)
same,participants who reported ≥ 1 AE,[4]; DDI with itraconazole,25%
same,participants with AE considered as drug-related by the investigator,[4]; DDI with itraconazole,6.3%
"CO[C@H]1/C=C/O[C@@]2(C)Oc3c(C)c(O)c4c(O)c(c(/C=N/N5CCN(C)CC5)c(O)c4c3C2=O)NC(=O)/C(C)=C\C=C\[C@H](C)[C@H](O)[C@@H](C)[C@@H](O)[C@@H](C)[C@H](OC(C)=O)[C@@H]1C [Rifampicin, rifampicin, reference compound]",Participants with Severe AE,[5]; DDI + rifampicin study,0 (0) n (%)
same,Treatment-related AEs,[5]; DDI + rifampicin study,16 (100) n (%)
same,Participants with any AE,[5]; DDI + rifampicin study,16 (100) n (%)
same,Gastrointestinal disorders,[5]; [14],0 n (%)
same,General disorders and administration site conditions,[5]; [14],1 (6.3) n (%)
same,Renal and urinary disorders,[5]; [14],16 (100) n (%)
same,"Respiratory, thoracic and mediastinal disorders",[5]; [14],0 n (%)
same,Skin and subcutaneous tissue disorders,[5]; [14],1 (6.3) n (%)
same,participants who reported ≥ 1 AE,[5]; DDI with rifampicin,100%
same,participants with AE considered as drug-related by the investigator,[5]; DDI with rifampicin,100%
CC(=O)N1CCN(c2ccc(OCC3COC(Cn4ccnc4)(c4ccc(Cl)cc4Cl)O3)cc2)CC1 (stereo not shown) [ketoconazole],inhibition of formation of BI 425809 metabolites M530 and M544,CYP3A4 [9],completely inhibited
